Measurements from ChEMBL document CHEMBL1143797, “Synthesis, characterization and in vitro biological studies of novel cyano derivatives of N-alkyl and N-aryl piperazine” (2007).
≈ marks a conversion by molar mass, not a printed value. Calls of active or inactive are those of the source. The calls are words filed in the database; no cut-off is given here.

Legend:
Pseudomonas aeruginosa [1] = test: Antibacterial activity against Pseudomonas aeruginosa MTCCB 741 after 18-20 hrs by broth dilution method; type: functional
How it was run: (§1)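 MIC was found by microbroth dilution in Mueller-Hinton broth with serial two-fold compound dilutions. The inoculum came from a 4–6 h broth culture adjusted to 0.5 McFarland, then diluted in broth to a final 3 × 10⁶ cfu/ml.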

HeLa = test: Cytotoxicity against Hela cells at 30 ug after 48 hrs by MTT assay relative to gentamicin; type: functional, Homo sapiens
How it was run: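 HeLa cells were grown in DMEM with 10% heat-inactivated FBS and penicillin-streptomycin at 37 °C, 5% CO₂, seeded at 8 × 10³ cells/well and allowed 16 h to adhere. They were exposed to compound in serum-free DMEM for 4 h, then kept 48 h in growth medium. MTT was added for 2 h, formazan was dissolved in isopropanol/0.06 M HCl/0.5% SDS, and A540 was read. Viability is % of untreated cells, with gentamicin as comparator.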

Staphylococcus aureus [2] = test: Antibacterial activity against Staphylococcus aureus MTCCB 737 after 18-20 hrs by broth dilution method; type: functional; how it was run: as §1
Staphylococcus aureus [3] = test: Antibacterial activity against Staphylococcus aureus MTCCB 737 at 30 ug/disc after 48 hrs by disc diffusion method; type: functional; conditions: for zone of inhibition at 30 µg/disc: read-out: IZ
How it was run: (§2)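 Compound-impregnated discs were placed on agar plates pre-inoculated with the bacterial strain and incubated at 37 °C. Zones of inhibition around the discs were read at 48 h. Gentamicin served as the standard control, alongside a solvent-only (DMSO) disc.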

Pseudomonas aeruginosa [4] = test: Antibacterial activity against Pseudomonas aeruginosa MTCCB 741 at 30 ug/disc after 48 hrs by disc diffusion method; type: functional; conditions: for zone of inhibition at 30 µg/disc: read-out: IZ; how it was run: as §2
[5] = test system: Staphylococcus epidermidis; test: Antibacterial activity against Staphylococcus epidermidis MTCCB 1824 after 18-20 hrs by broth dilution method; type: functional; how it was run: as §1
[6] = test system: Staphylococcus epidermidis; test: Antibacterial activity against Staphylococcus epidermidis MTCCB 1824 at 30 ug/disc after 48 hrs by disc diffusion method; type: functional; conditions: for zone of inhibition at 30 µg/disc: read-out: IZ; how it was run: as §2
Aspergillus fumigatus [7] = test: Antifungal activity against Aspergillus fumigatus ITCC 4517 by percentage spore germination inhibition method; type: functional
How it was run: (§3)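 Compound serially double-diluted in culture medium in 96-well plates, triplicate wells per concentration. Each well inoculated with spore suspension of about 100 ± 5 spores and incubated at 37 °C for 16 h. Germinated and non-germinated spores counted by inverted microscope. MIC90 is the lowest concentration giving >90% inhibition of spore germination.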

Aspergillus niger [8] = test: Antifungal activity against Aspergillus niger ITCC 5405 by percentage spore germination inhibition method; type: functional; how it was run: as §3
Escherichia coli [9] = test: Antibacterial activity against Escherichia coli MTCCB 1652 at 30 ug/disc after 48 hrs by disc diffusion method; type: functional; conditions: for zone of inhibition at 30 µg/disc: read-out: IZ; how it was run: as §2
Aspergillus flavus [10] = test: Antifungal activity against Aspergillus flavus ITCC 5192 by percentage spore germination inhibition method; type: functional; how it was run: as §3
Aspergillus niger [11] = test: Antifungal activity against Aspergillus niger ITCC 5405 by micro-broth dilution method; type: functional
Aspergillus fumigatus [12] = test: Antifungal activity against Aspergillus fumigatus ITCC 4517 by micro-broth dilution method; type: functional
Escherichia coli [13] = test: Antibacterial activity against Escherichia coli MTCCB 1652 after 18-20 hrs by broth dilution method; type: functional; how it was run: as §1
Aspergillus flavus [14] = test: Antifungal activity against Aspergillus flavus ITCC 5192 by micro-broth dilution method; type: functional
Aspergillus niger [15] = test: Antifungal activity against Aspergillus niger ITCC 5405 by disc diffusion method; type: functional
How it was run: (§4)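 Agar plates inoculated with Aspergillus spores; sterile 5.0 mm filter-paper discs loaded with test compound over a range of 750–1.46 (unit as printed unclear) and placed on the surface. Incubated at 37 °C; zones read at 24, 48 and 96 h. MIC was taken as the lowest concentration giving an inhibition zone of at least 6.0 mm diameter.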

Aspergillus flavus [16] = test: Antifungal activity against Aspergillus flavus ITCC 5192 by disc diffusion method; type: functional; how it was run: as §4
Aspergillus fumigatus [17] = test: Antifungal activity against Aspergillus fumigatus ITCC 4517 by disc diffusion method; type: functional; how it was run: as §4

Compound | MIC (Aspergillus fumigatus [7]) [µg/mL] | Activity (Aspergillus niger [8]) | MIC (Pseudomonas aeruginosa [1]) [µg/mL] | zone of inhibition at 30 µg/disc (Escherichia coli [9]) [mm] | MIC (Aspergillus flavus [10]) [µg/mL] | MIC (Staphylococcus aureus [2]) [µg/mL] | Activity (Aspergillus niger [11]) | zone of inhibition at 30 µg/disc (Staphylococcus aureus [3]) [mm] | MIC (Aspergillus fumigatus [12]) [µg/mL] | zone of inhibition at 30 µg/disc (Pseudomonas aeruginosa [4]) [mm] | MIC [5] [µg/mL] | MIC (Escherichia coli [13]) [µg/mL] | MIC (Aspergillus flavus [14]) [µg/mL] | Activity (Aspergillus niger [15]) | zone of inhibition at 30 µg/disc [6] [mm] | also measured
N#CCN1CCN(c2ccccc2[N+](=O)[O-])CC1 |  |  |  |  |  |  |  |  |  |  |  |  |  |  |  | Activity (Pseudomonas aeruginosa [1]): inactive; Activity (HeLa): 60%; Activity (Staphylococcus aureus [2]): inactive; Activity (Staphylococcus aureus [3]): inactive; Activity (Pseudomonas aeruginosa [4]): inactive; Activity [5]: inactive; Activity [6]: inactive
COc1ccccc1N1CCN(CCC#N)CC1 | 500 (≈ 2040 µM) | inactive | 625 (≈ 2550 µM) | 11 | 500 (≈ 2040 µM) | 156 (≈ 637 µM) | inactive | 12 | 500 (≈ 2040 µM) | 9 | 625 (≈ 2550 µM) | 156 (≈ 637 µM) | 1000 (≈ 4080 µM) | inactive | 9 | 
C[C@@H]1[C@H](O)[C@@H](C)/C=C/C=C/C=C/C=C/C=C/C=C/C=C/[C@H](O[C@@H]2O[C@H](C)[C@@H](O)[C@H](N)[C@@H]2O)C[C@@H]2O[C@](O)(C[C@@H](O)C[C@@H](O)[C@H](O)CC[C@@H](O)C[C@@H](O)CC(=O)O[C@H]1C)C[C@H](O)[C@H]2C(=O)O [AMPHOTERICIN B] | 5 (≈ 5.41 µM) |  |  |  | 5 (≈ 5.41 µM) |  |  |  | 5 (≈ 5.41 µM) |  |  |  | 5 (≈ 5.41 µM) |  |  | MIC (Aspergillus flavus [16]): 2.5 µg/disc; MIC (Aspergillus niger [8]): 5 µg/mL (≈ 5.41 µM); MIC (Aspergillus niger [11]): 5 µg/mL (≈ 5.41 µM); MIC (Aspergillus fumigatus [17]): 2.5 µg/disc; MIC (Aspergillus niger [15]): 2.5 µg/disc
N#CCN1CCN(Cc2ccccc2)CC1 |  | inactive | 156 (≈ 726 µM) | 9 |  | 19.5 (≈ 90.6 µM) | inactive | 18 |  | 13 | 310 (≈ 1440 µM) | 625 (≈ 2900 µM) |  | inactive | 10 | Activity (Aspergillus flavus [16]): inactive; Activity (Aspergillus flavus [10]): inactive; Activity (Aspergillus fumigatus [12]): inactive; Activity (Aspergillus flavus [14]): inactive
N#CCCN1CCNCC1 |  |  |  |  |  |  |  |  |  |  |  |  |  |  |  | Activity (Pseudomonas aeruginosa [1]): inactive; Activity (Staphylococcus aureus [2]): inactive; Activity (Staphylococcus aureus [3]): inactive; Activity (Pseudomonas aeruginosa [4]): inactive; Activity [5]: inactive; Activity [6]: inactive
N#CCCN1CCN(Cc2ccccc2)CC1 |  |  |  |  |  |  |  |  |  |  |  |  |  |  |  | Activity (Pseudomonas aeruginosa [1]): inactive; Activity (Staphylococcus aureus [2]): inactive; Activity (Staphylococcus aureus [3]): inactive; Activity (Pseudomonas aeruginosa [4]): inactive; Activity [5]: inactive; Activity [6]: inactive
N#CCCN1CCN(CCO)CC1 |  | inactive | 39.1 (≈ 213 µM) | 15 |  | 19.5 (≈ 106 µM) | inactive | 18 |  | 15 | 310 (≈ 1690 µM) | 39.1 (≈ 213 µM) |  | inactive | 11 | Activity (Aspergillus fumigatus [7]): inactive; Activity (Aspergillus flavus [16]): inactive; Activity (Aspergillus flavus [10]): inactive; Activity (HeLa): 60%; Activity (Aspergillus fumigatus [12]): inactive; Activity (Aspergillus fumigatus [17]): inactive; Activity (Aspergillus flavus [14]): inactive
N#CCCN1CCN(CCC#N)CC1 |  | inactive | 156 (≈ 813 µM) | 10 |  | 310 (≈ 1610 µM) | inactive | 11 |  | 11 | 625 (≈ 3250 µM) | 625 (≈ 3250 µM) |  | inactive | 9 | Activity (Aspergillus flavus [16]): inactive; Activity (Aspergillus flavus [10]): inactive; Activity (Aspergillus fumigatus [12]): inactive; Activity (Aspergillus fumigatus [17]): inactive; Activity (Aspergillus flavus [14]): inactive
N#CCCN1CCN(c2ccccc2)CC1 | 250 (≈ 1160 µM) |  | 625 (≈ 2900 µM) | 12 | 250 (≈ 1160 µM) | 156 (≈ 726 µM) |  | 13 | 250 (≈ 1160 µM) | 9 | 156 (≈ 726 µM) | 156 (≈ 726 µM) | 500 (≈ 2320 µM) |  | 12 | MIC (Aspergillus niger [8]): 250 µg/mL (≈ 1160 µM); Activity (HeLa): 60%; MIC (Aspergillus niger [11]): 500 µg/mL (≈ 2320 µM)
CN1CCN(CCC#N)CC1 |  | inactive | 19.5 (≈ 127 µM) | 18 |  | 310 (≈ 2030 µM) | inactive | 10 |  | 19 | 156 (≈ 1020 µM) | 39.1 (≈ 255 µM) |  | inactive | 11 | Activity (Aspergillus fumigatus [7]): inactive; Activity (Aspergillus flavus [16]): inactive; Activity (Aspergillus flavus [10]): inactive; Activity (Aspergillus fumigatus [12]): inactive; Activity (Aspergillus fumigatus [17]): inactive; Activity (Aspergillus flavus [14]): inactive
CN1CCN(CC#N)CC1 | 500 (≈ 3590 µM) |  | 625 (≈ 4490 µM) | 12 | 250 (≈ 1800 µM) | 310 (≈ 2230 µM) |  | 12 | 500 (≈ 3590 µM) | 9 | 625 (≈ 4490 µM) | 310 (≈ 2230 µM) | 500 (≈ 3590 µM) |  | 8 | MIC (Aspergillus flavus [16]): 93.8 µg/disc; MIC (Aspergillus niger [8]): 250 µg/mL (≈ 1800 µM); MIC (Aspergillus niger [11]): 500 µg/mL (≈ 3590 µM); MIC (Aspergillus niger [15]): 93.7 µg/disc
N#CCN1CCN(c2ccccc2)CC1 | 250 (≈ 1240 µM) |  | 156 (≈ 777 µM) | 9 | 500 (≈ 2480 µM) | 310 (≈ 1540 µM) |  | 10 | 500 (≈ 2480 µM) | 13 | 156 (≈ 777 µM) | 310 (≈ 1540 µM) | 500 (≈ 2480 µM) |  | 12 | MIC (Aspergillus niger [8]): 250 µg/mL (≈ 1240 µM); Activity (HeLa): >95%; MIC (Aspergillus niger [11]): 500 µg/mL (≈ 2480 µM)
GENTAMICIN |  |  | 19.5 |  |  | 9.8 |  |  |  |  | 19.5 | 19.5 |  |  |  | inhibition zone (IZ) (Escherichia coli [9]): 18 mm; inhibition zone (IZ) (Staphylococcus aureus [3]): 20 mm; inhibition zone (IZ) (Pseudomonas aeruginosa [4]): 19 mm; inhibition zone (IZ) [6]: 18 mm
COc1ccccc1N1CCN(CC#N)CC1 |  |  | 625 (≈ 2700 µM) | 10 |  | 625 (≈ 2700 µM) |  | 9 |  | 8 | 625 (≈ 2700 µM) | 310 (≈ 1340 µM) |  |  | 8 | 
